Results: ChEMBL document CHEMBL1149812, “Synthesis of N-aryl-5-amino-4-cyanopyrazole derivatives as potent xanthine oxidase inhibitors” (Eur J Med Chem, 2008)

Columns and labels:
[1] = target: T1, Xanthine dehydrogenase/oxidase (Homo sapiens, UniProt P47989); test: Inhibition of xanthine oxidase
Method in brief: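 Enzyme preincubated 15 min at room temperature: xanthine oxidase 0.066 U/mL in 50 mM potassium dihydrogen phosphate pH 7.4 with compound in DMSO (1% final). Started with 100 µM xanthine plus 1 mM EDTA. Mean ± SEM of 3 experiments, each in triplicate.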

MCF7 = test: Growth inhibition of human MCF7 cells after 48 hrs; format: functional; settings: MCF7, 48 h
Method in brief: (§1)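 SRB protein-stain assay following the NCI screening protocol. Cells kept adherent in RPMI-1640 with 5% heat-inactivated FBS, 2 mM glutamine and 50 µg/mL gentamicin at 37 °C under 5% CO2. Seeded at 7.5 × 10^4 cells/mL (NCI-H460) or 1.5 × 10^5 cells/mL (MCF-7, SF-268). Exposed 48 h to five concentrations, top 150 µM, DMSO ≤0.25%. […] Mean ± SEM of 1–6 experiments in duplicate.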

SF-268 = test: Growth inhibition of human SF268 cells after 48 hrs; format: functional; settings: SF-268, 48 h; method in brief: as §1
NCI-H460 = test: Growth inhibition of human NCI-H460 cells after 48 hrs; format: functional; settings: NCI-H460, 48 h; method in brief: as §1
[2] = target: T1, Xanthine dehydrogenase/oxidase; test: Activity of xanthine oxidase assessed as change in absorbance per min at 0.025 uM in presence of xanthine
Method in brief: (§2)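 Kinetic runs: xanthine oxidase (0.066 U/mL) in 50 mM potassium dihydrogen phosphate pH 7.4 preincubated 15 min at room temperature with inhibitor in DMSO (1% final). Started with xanthine at 100, 75, 50 or 25 µM plus 1 mM EDTA. Uric acid formation read at 295 nm over 2 min as ΔA/min. Vmax and Km taken from Lineweaver–Burk plots.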

[3] = target: T1, Xanthine dehydrogenase/oxidase; test: Activity of xanthine oxidase assessed as change in absorbance per min at 0.1 uM in presence of xanthine; method in brief: as §2
[4] = target: T1, Xanthine dehydrogenase/oxidase; test: Activity of xanthine oxidase assessed as change in absorbance per min at 10 uM in presence of xanthine; method in brief: as §2
[5] = target: T1, Xanthine dehydrogenase/oxidase; test: Activity of xanthine oxidase assessed as change in absorbance per min at 40 uM in presence of xanthine; method in brief: as §2
[6] = target: T1, Xanthine dehydrogenase/oxidase; test: Inhibition of xanthine oxidase at 100 uM

T1 sequence (P47989 whole entry): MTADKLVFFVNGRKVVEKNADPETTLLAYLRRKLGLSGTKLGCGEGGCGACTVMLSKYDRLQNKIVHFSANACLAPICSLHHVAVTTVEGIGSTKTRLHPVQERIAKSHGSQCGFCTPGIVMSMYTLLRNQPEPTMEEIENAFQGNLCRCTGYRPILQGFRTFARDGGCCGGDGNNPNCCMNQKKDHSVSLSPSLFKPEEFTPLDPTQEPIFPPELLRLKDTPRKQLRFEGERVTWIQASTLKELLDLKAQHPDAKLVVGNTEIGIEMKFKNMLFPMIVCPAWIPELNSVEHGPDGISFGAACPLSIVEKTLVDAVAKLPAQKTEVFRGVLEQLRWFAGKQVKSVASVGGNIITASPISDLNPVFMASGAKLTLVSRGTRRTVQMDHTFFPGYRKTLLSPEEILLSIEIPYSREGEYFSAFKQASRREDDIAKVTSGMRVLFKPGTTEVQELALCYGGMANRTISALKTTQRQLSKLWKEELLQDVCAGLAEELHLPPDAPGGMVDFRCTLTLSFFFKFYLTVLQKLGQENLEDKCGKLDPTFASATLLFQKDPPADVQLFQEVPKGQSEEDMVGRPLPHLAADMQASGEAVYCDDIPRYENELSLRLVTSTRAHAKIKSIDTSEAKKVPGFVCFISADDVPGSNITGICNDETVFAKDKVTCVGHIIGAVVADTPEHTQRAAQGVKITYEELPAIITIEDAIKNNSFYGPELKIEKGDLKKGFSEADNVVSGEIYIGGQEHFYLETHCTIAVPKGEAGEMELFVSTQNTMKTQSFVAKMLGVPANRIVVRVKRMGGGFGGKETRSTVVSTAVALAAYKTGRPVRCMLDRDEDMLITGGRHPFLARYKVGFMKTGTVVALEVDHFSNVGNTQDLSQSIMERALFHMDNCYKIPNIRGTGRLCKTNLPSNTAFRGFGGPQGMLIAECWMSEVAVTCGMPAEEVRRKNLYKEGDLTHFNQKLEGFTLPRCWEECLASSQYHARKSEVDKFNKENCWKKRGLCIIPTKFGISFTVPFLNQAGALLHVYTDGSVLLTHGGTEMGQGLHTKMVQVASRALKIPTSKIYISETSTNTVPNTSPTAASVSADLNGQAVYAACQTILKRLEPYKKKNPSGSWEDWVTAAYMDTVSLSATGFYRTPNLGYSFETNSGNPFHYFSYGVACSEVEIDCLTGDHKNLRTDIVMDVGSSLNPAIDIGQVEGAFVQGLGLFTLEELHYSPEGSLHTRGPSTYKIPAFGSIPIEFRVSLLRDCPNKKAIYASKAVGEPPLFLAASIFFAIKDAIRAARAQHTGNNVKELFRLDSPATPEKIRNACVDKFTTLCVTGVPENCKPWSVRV

Compound	IC50 [1] [µM]	GI50 (MCF7) [µM]	GI50 (SF-268) [µM]	GI50 (NCI-H460) [µM]	also measured
N#Cc1ccc(-n2ncc(C#N)c2N)cc1	> 100	> 150	> 150	> 150	
Nc1ncnc2c1cnn2-c1ccc(C(F)(F)F)cc1	0.18				
Nc1ncnc2c1cnn2-c1ccc([N+](=O)[O-])cc1	2.2				
COC(=O)CNC(=O)c1ccc(-n2ncc3c(N)ncnc32)cc1	0.08	> 150	> 150	> 150	deltaA [2]: 0.16; deltaA [3]: 0.13
COC(=O)CNC(=O)c1ccc(-n2ncc(C#N)c2N)cc1	37.9	> 150	> 150	> 150	deltaA [4]: 0.23; deltaA [5]: 0.09
Cc1ccc(-n2ncc(C#N)c2N)cc1	> 100	> 150	> 150	> 150	
Cc1ccc(-n2ncc3c(N)ncnc32)cc1	17.4				
N#Cc1cnn(-c2ccc(C(=O)O)cc2)c1N	36.1				deltaA [4]: 0.12; deltaA [5]: 0.08
COc1ccc(-n2ncc(C#N)c2N)cc1	> 100	> 150	> 150	> 150	
Nc1ncnc2c1cnn2-c1ccc(C(=O)O)cc1	81				
CC(=O)OC[C@H]1O[C@@H](Nc2ncnc3c2cnn3-c2ccc(C(=O)O)cc2)[C@H](OC(C)=O)[C@@H](OC(C)=O)[C@@H]1OC(C)=O	18.4	> 150	> 150	> 150	
Oc1ncnc2[nH]ncc12 [ALLOPURINOL]					inhibition at 100 µM [6]: 96.3%
N#Cc1ccc(-n2ncc3c(N)ncnc32)cc1	0.4				
N#Cc1cnn(-c2ccc(Cl)cc2)c1N	> 100	> 150	> 150	> 150	
COc1cccc2c1C(=O)c1c(O)c3c(c(O)c1C2=O)C[C@@](O)(C(=O)CO)C[C@@H]3O[C@H]1C[C@H](N)[C@H](O)[C@H](C)O1 [DOXORUBICIN]		0.0428	0.093	0.094	
COc1ccc(-n2ncc3c(N)ncnc32)cc1	19.6	> 150	> 150	> 150	
N#Cc1cnn(-c2ccc([N+](=O)[O-])cc2)c1N	> 100	64	135	128	
CC(=O)OC[C@H]1O[C@@H](Nc2c(C#N)cnn2-c2ccc(C(=O)O)cc2)[C@H](OC(C)=O)[C@@H](OC(C)=O)[C@@H]1OC(C)=O	> 100				
N#Cc1cnn(-c2ccc(C(F)(F)F)cc2)c1N	> 100	> 150	> 150	> 150	
